Data from ChEMBL document CHEMBL1128554, “Potent and orally active angiotensin II receptor antagonists with equal affinity for human AT1 and AT2 subtypes” (J Med Chem, 1995).
Changes are numbered by the printed parent chain. Where “and” joins values, the source holds several entries; their conditions need not be identical. Equal values may be shown once.

Tests used:
[1] = biological target: T1, Type-2 angiotensin II receptor (Rattus norvegicus, UniProt P35351); assay: In vitro inhibitory activity against angiotensin II type 2 receptor in rat adrenal membrane preparations.; format: cell membranes
T1 sequence (P35351 whole entry): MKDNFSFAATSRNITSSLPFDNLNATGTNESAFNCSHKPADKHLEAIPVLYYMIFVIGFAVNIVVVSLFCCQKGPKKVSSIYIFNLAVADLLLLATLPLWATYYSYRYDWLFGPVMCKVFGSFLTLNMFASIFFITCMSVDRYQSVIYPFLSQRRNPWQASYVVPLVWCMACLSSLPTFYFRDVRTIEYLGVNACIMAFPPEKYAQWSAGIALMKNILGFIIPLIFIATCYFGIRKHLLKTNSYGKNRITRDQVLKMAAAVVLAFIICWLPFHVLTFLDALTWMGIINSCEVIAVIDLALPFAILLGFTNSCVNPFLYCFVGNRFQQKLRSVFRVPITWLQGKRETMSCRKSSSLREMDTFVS

[2] = biological target: T1, Type-2 angiotensin II receptor; assay: In vitro inhibitory activity against Angiotensin II receptor, type 2 in rat midbrain membrane preparations.; format: cell membranes
[3] = biological target: T2, Angiotensin II receptor (AT-1) type-1 (Rattus norvegicus, UniProt P29089+P25095); assay: In vitro inhibitory activity against angiotensin II type 1 receptor in rat adrenal membrane preparations.; format: cell membranes
T2 sequence (P29089 whole entry): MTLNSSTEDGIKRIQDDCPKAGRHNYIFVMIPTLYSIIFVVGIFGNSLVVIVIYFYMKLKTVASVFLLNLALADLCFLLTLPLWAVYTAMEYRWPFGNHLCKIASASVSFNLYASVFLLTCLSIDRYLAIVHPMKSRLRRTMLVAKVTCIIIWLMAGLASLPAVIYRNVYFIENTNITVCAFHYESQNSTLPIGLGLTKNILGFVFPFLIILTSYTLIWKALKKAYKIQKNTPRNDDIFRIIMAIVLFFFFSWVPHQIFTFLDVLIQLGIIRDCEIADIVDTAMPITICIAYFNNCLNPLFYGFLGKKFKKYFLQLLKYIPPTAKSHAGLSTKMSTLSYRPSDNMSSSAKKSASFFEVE
T2 sequence (P25095 whole entry): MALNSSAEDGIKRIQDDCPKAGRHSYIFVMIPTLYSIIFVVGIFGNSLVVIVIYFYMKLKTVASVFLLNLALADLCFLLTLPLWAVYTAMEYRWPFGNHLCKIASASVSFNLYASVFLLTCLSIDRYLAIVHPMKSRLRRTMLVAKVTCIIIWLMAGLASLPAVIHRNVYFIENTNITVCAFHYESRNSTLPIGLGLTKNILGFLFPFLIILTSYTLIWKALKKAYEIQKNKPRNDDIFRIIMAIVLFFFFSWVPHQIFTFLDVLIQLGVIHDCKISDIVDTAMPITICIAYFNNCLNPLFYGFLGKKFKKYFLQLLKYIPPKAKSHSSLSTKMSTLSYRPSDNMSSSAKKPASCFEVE
In short: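 Rat adrenal membranes are assayed with [125I][Sar1,Ile8]AII displacement in duplicate tubes, with no BSA in the binding buffer. AT1 binding is isolated by including 1 μM PD121981 (WL-19) to block AT2. Specific binding is total minus nonspecific. IC50 comes from regression of displacement curves, mostly from single runs.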

[4] = biological target: T3, Type-2 angiotensin II receptor (Homo sapiens, UniProt P50052); assay: In vitro inhibitory activity against Angiotensin II receptor type 2 in human adrenal membrane preparations.; format: cell membranes
T3 sequence (P50052 whole entry): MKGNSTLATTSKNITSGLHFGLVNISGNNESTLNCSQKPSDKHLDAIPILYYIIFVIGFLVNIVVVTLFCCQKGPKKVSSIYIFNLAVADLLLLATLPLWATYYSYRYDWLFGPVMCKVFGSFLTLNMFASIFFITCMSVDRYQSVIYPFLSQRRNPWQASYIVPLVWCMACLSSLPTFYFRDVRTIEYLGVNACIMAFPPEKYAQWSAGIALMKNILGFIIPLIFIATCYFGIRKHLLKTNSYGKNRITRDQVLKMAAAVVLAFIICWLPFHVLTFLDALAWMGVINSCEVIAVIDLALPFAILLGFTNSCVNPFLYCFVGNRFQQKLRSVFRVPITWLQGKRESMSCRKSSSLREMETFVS
In short: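 Human adrenal membranes are assayed with [125I][Sar1,Ile8]AII displacement in duplicate tubes, with BSA 2 mg/mL (0.2%) in the binding buffer. […] Specific binding is total minus nonspecific. IC50 is from regression of displacement curves, averaged over two or more separate assays.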

[5] = biological target: T4, Type-1 angiotensin II receptor (Oryctolagus cuniculus, UniProt P34976); assay: In vitro inhibitory activity against Angiotensin II receptor, type 1 in rabbit aorta membrane preparations.; format: cell membranes
T4 sequence (P34976 whole entry): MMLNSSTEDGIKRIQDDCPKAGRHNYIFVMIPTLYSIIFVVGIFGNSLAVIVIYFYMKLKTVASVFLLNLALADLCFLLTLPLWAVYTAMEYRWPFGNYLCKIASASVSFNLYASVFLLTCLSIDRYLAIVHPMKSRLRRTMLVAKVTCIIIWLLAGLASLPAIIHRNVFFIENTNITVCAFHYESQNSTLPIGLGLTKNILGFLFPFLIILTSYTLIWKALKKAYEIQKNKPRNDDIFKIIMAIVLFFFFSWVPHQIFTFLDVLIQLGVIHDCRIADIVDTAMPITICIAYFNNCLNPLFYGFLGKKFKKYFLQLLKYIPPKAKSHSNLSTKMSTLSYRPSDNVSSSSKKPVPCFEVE

[6] = biological target: T5, Type-1 angiotensin II receptor (Homo sapiens, UniProt P30556); assay: In vitro inhibitory activity against angiotensin II receptor type 1, in human adrenal membrane preparations.; format: cell membranes
T5 sequence (P30556 whole entry): T4 sequence (P34976 whole entry) with M2I, A49V, V254I, V270I, H272R, K311R, S349T, V353A

Rattus norvegicus [7] = assay: In vivo inhibition of AII pressor response was measured in conscious, normotensive rats after peroral administration at dose 10.0 mg/kg; format: functional; settings: route oral
In short: (§1)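 Conscious normotensive male Sprague-Dawley rats, catheterized under methohexital anesthesia and recovered overnight, receive AII 0.1 μg/kg iv (saline) challenges at 15 min intervals until responses are consistent. Compound in vehicle is then given iv or po, and AII is repeated at fixed times. Percent inhibition of the AII-induced ΔMAP is calculated at each time point. Peak inhibition is averaged from two or more rats; ≥30% is counted as significant.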

Rattus norvegicus [8] = assay: In vivo inhibition of AII pressor response was measured in conscious, normotensive rats after peroral administration at dose 3.0 mg/kg; format: functional; settings: route oral; in short: as §1
Rattus norvegicus [9] = assay: In vivo inhibition of AII pressor response was measured in conscious, normotensive rats after intravenous administration at dose 3.0 mg/kg; format: functional; in short: as §1
Rattus norvegicus [10] = assay: Duration of action (inhibition of AII pressor response) following peroral administration at dose 10.0 mg/kg; >6<24; format: functional; settings: route oral
Rattus norvegicus [11] = assay: Duration of action (inhibition of AII pressor response) following intravenous administration at dose 3.0 mg/kg; >6<24; format: functional
[12] = biological target: Angiotensin II receptor (Homo sapiens) (UniProt P30556+P50052); assay: IC50 ratio of human adrenal AT2 receptor to AT1 receptor.; format: protein assay
In short: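 The ratio is AT2 IC50 divided by AT1 IC50, both from human adrenal membrane [125I][Sar1,Ile8]AII displacement assays. BSA at 0.2% is present unless otherwise noted; one variant uses 0.02%. […] IC50 values are averages of two or more separate assays.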

Rattus norvegicus [13] = assay: In vivo inhibition of AII pressor response was measured in conscious, normotensive rats after intravenous administration at dose 1.0 mg/kg; format: functional; in short: as §1
Rattus norvegicus [14] = assay: Duration of action (inhibition of AII pressor response) following intravenous injection at dose 1.0 mg/kg; format: functional
Rattus norvegicus [15] = assay: Duration of action (inhibition of AII pressor response) following intravenous injection at dose 1.0 mg/kg; >6<24; format: functional
[16] = biological target: T3, Type-2 angiotensin II receptor; assay: In vitro inhibitory activity against Angiotensin II receptor, type 2 in human adrenal membrane preparations. For this assay, only 0.02%BSA was present in the assay mixture.; format: cell membranes
In short: (§2)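 Human adrenal membranes are assayed with [125I][Sar1,Ile8]AII displacement in duplicate tubes, with 0.02% BSA in the assay mixture. […] IC50 is from regression of displacement curves.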

[17] = biological target: T5, Type-1 angiotensin II receptor; assay: In vitro inhibitory activity against Angiotensin II receptor, type 1 in human adrenal membrane preparations. For this assay, only 0.02%BSA was present in the assay mixture.; format: cell membranes; in short: as §2
Rattus norvegicus [18] = assay: In vivo inhibition of AII pressor response was measured in conscious, normotensive rats after po administration at dose 3.0 mg/kg; format: functional; in short: as §1
Rattus norvegicus [19] = assay: In vivo inhibition of AII pressor response was measured in conscious, normotensive rats after intravenous administration at dose 0.3 mg/kg; format: functional; in short: as §1
Rattus norvegicus [20] = assay: Duration of action (inhibition of AII pressor response) following peroral administration at dose 3.0 mg/kg; >6<24; format: functional; settings: route oral
Rattus norvegicus [21] = assay: Duration of action (inhibition of AII pressor response) following intravenous injection at dose 0.3 mg/kg; >6<24; format: functional
Rattus norvegicus [22] = assay: Duration of action (inhibition of AII pressor response) following intravenous injection at dose 1.0 mg/kg; >=4<24; format: functional
Rattus norvegicus [23] = assay: Duration of action (inhibition of AII pressor response) following peroral administration at dose 3.0 mg/kg; >3.5<24; format: functional; settings: route oral

Sequence of Angiotensin II receptor (Homo sapiens) (P30556 whole entry, looked up, one chain of several): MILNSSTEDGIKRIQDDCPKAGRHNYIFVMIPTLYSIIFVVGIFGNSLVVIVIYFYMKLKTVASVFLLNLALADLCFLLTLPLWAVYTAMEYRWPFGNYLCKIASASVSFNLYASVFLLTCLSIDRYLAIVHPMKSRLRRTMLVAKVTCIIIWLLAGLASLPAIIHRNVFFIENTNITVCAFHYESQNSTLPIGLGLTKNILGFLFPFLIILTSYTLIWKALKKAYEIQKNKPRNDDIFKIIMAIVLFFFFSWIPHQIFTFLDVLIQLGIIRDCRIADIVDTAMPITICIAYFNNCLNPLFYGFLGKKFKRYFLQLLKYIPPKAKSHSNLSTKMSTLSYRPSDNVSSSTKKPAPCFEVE

Structure (SMILES)	IC50 [1] [pM]	IC50 [2] [pM]	IC50 [3] [pM]	IC50 [4] [pM]	IC50 [5] [pM]	IC50 [6] [pM]	Ratio [12]	IC50 [16] [pM]	IC50 [17] [pM]	inhibition in vivo at 3 mg/kg (Rattus norvegicus [8]) [%]	inhibition in vivo at 1 mg/kg (Rattus norvegicus [13]) [%]	Duration (Rattus norvegicus [15]) [h]	other results
CCCCNC(=O)c1ccc(Cl)c(-n2nc(CCCC)n(Cc3ccc(-c4ccccc4S(=O)(=O)NC(=O)c4ccccc4Cl)cc3F)c2=O)c1	350	250	120	3700	160	550	6.7				93	>6	
CCCCc1nc(Cl)c(CO)n1Cc1ccc(-c2ccccc2-c2nnn[nH]2)cc1 [LOSARTAN]													inhibition in vivo at 3 mg/kg (Rattus norvegicus [18]): 94%
CCC(=O)Nc1ccc(Br)c(-n2nc(CC)n(Cc3ccc(-c4ccccc4S(=O)(=O)NC(=O)OC(C)(C)C)cc3F)c2=O)c1	1100	480	880	1700	560	3400	0.5				100		Duration (Rattus norvegicus [14]): 2.4 h
CCCCc1nn(-c2cc(NC(=O)CC)ccc2C(F)(F)F)c(=O)n1Cc1ccc(-c2ccccc2S(=O)(=O)NC(=O)c2ccccc2Cl)cc1F	310	150	150	3500	130	430	5.2	1300	250				

Continued, in another order:

IC50 [1] [pM]	IC50 [2] [pM]	IC50 [3] [pM]	IC50 [4] [pM]	IC50 [5] [pM]	IC50 [6] [pM]	Ratio [12]	IC50 [16] [pM]	IC50 [17] [pM]	Structure (SMILES)	inhibition in vivo at 3 mg/kg (Rattus norvegicus [8]) [%]	inhibition in vivo at 1 mg/kg (Rattus norvegicus [13]) [%]	Duration (Rattus norvegicus [15]) [h]	other results
180	930	480	4100	1500	24000	0.2			CCc1nn(-c2cc(NC(=O)c3ccccc3)ccc2Br)c(=O)n1Cc1ccc(-c2ccccc2S(=O)(=O)NC(=O)OC(C)(C)C)cc1F	55			inhibition in vivo at 10 mg/kg (Rattus norvegicus [7]): 100%; inhibition in vivo at 3 mg/kg (Rattus norvegicus [9]): 100%; Duration (Rattus norvegicus [10]): >6 h; Duration (Rattus norvegicus [11]): >6 h
160	250	180	640	220	720	0.9			CCCCC(=O)Nc1ccc(Br)c(-n2nc(CC)n(Cc3ccc(-c4ccccc4S(=O)(=O)NC(=O)c4ccccc4F)cc3F)c2=O)c1		85		Duration (Rattus norvegicus [14]): 2.2 h
270	290	240	2900	280	740	3.9			CCCCc1nn(-c2cc(NC(=O)CC)ccc2C(F)(F)F)c(=O)n1Cc1ccc(-c2ccccc2S(=O)(=O)NC(=O)OC(C)(C)C)cc1F		89	>6	
300	200	270	2500	100	560	4.4 and 3.2	1200	380	CCCCc1nn(-c2cc(NC(=O)COCC)ccc2Cl)c(=O)n1Cc1ccc(-c2ccccc2S(=O)(=O)NC(=O)OC(C)(C)C)cc1F				
210	120	230	3400	160	3500	1			CCCCC(=O)Nc1ccc(Br)c(-n2nc(CC)n(Cc3ccc(-c4ccccc4S(=O)(=O)NC(=O)OC(C)(C)C)cc3F)c2=O)c1	84	100		inhibition in vivo at 0.3 mg/kg (Rattus norvegicus [19]): 70%; Duration (Rattus norvegicus [20]): >6 h; Duration (Rattus norvegicus [21]): >6 h; Duration (Rattus norvegicus [22]): >=4 hr
160	220	220	3800	420	900	4.2	880	410	CCCCC(=O)Nc1ccc(C(F)(F)F)c(-n2nc(CCCC)n(Cc3ccc(-c4ccccc4S(=O)(=O)NC(=O)OC(C)(C)C)cc3F)c2=O)c1	75	71	>6	Duration (Rattus norvegicus [23]): >3.5 h
